# pEC50, pIC50: −log10 of the molar value.
# Columns and labels:
# Hepatitis C virus [1] = test: Antiviral activity against HCV 1b strain N infected in chimpanzee assessed as reduction in viral load at 30 mg/kg, po BID for 14 days measured on day 2 postdosing; format: functional, Hepacivirus hominis, genotype 1b strain N
# How it was run: (§1)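 One chimpanzee infected with genotype 1a and one with genotype 1b were dosed orally with 30 mg/kg BID for 14 days. Serum viral load was measured by TaqMan quantitative RT-PCR. A pretreatment serum sample (day 0) served as the baseline.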
# Hepatitis C virus [2] = test: Antiviral activity against HCV 1b strain N after 4 days by RT-PCR; format: functional, organism-based, Hepacivirus hominis; details: genotype 1b strain N, 96 h
# How it was run: (§2)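 Subgenomic replicon cells (genotype 1b strain N, or chimeric 1a H77/1b Con1) grown in DMEM with 10% FBS and 400 µg/ml G418. Next day, the medium was switched to 5% FBS with inhibitor in half-log dilutions. After 4 days, total RNA was extracted and replicon RNA copies were counted by TaqMan real-time RT-PCR. Potency came from the fall in copy number.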
# Hepatitis C virus [3] = test: Drug resistance, ratio of EC50 for HCV 1b strain N with NS5B polymerase C316Y mutation to EC50 for wild type HCV 1b strain N infected in chimpanzee measured on day 11; format: functional, Hepacivirus hominis, genotype 1b strain N
# [4] = Tmax in monkey at 5 mg/kg, po; format: ADME, organism-based, Macaca mulatta; design: dose 5 mg/kg, route oral; details: rhesus monkey, in vivo
# How it was run: (§3)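 Rats, dogs and monkeys received one oral 5 mg/kg dose in polyethylene glycol 400. Serum was sampled at 0.3, 0.5, 1, 2, 4, 6, 9, 12 and 24 h. Plasma drug was extracted by acetonitrile protein precipitation with internal standard and quantified by LC-MS against spiked standards (peak-area ratio, linear regression). Limit of quantitation was about 20 ng/ml.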
# Hepatitis C virus [5] = test: Antiviral activity against HCV 1a H77 with NS5B polymerase G554D mutation infected in chimpanzee measured on day 5; format: functional, organism-based, Hepacivirus hominis; details: genotype 1a H77, 120 h
# [6] = AUC in dog at 5 mg/kg, po; format: ADME, organism-based, Canis lupus familiaris; design: dose 5 mg/kg, route oral; details: plasma; how it was run: as §3
# [7] = Tmax in dog at 5 mg/kg, po; format: ADME, organism-based, Canis lupus familiaris; design: dose 5 mg/kg, route oral; details: in vivo; how it was run: as §3
# [8] = Cmax in dog at 5 mg/kg, po; format: ADME, organism-based, Canis lupus familiaris; design: dose 5 mg/kg, route oral; details: in vivo; how it was run: as §3
# [9] = AUC in rat at 5 mg/kg, po; format: ADME, organism-based; design: dose 5 mg/kg, route oral; details: plasma; how it was run: as §3
# Hepatitis C virus [10] = test: Antiviral activity against HCV 1b strain N with NS5B polymerase C316Y mutation infected in chimpanzee measured on day 2; format: functional, organism-based, Hepacivirus hominis; details: genotype 1b strain N, 48 h
# Hepatitis C virus [11] = test: Antiviral activity against HCV 1b strain N with NS5B polymerase C316Y mutation infected in chimpanzee measured on day 5; format: functional, organism-based, Hepacivirus hominis; details: genotype 1b strain N, 120 h
# [12] = Oral bioavailability in monkey at 5 mg/kg; format: ADME, organism-based, Macaca mulatta; details: rhesus monkey, in vivo
# [13] = Tmax in rat at 5 mg/kg, po; format: ADME, organism-based; design: dose 5 mg/kg, route oral; details: in vivo; how it was run: as §3
# Hepatitis C virus [14] = test: Antiviral activity against HCV 1b strain N with NS5B polymerase C316Y mutation infected in chimpanzee measured on day 28; format: functional, organism-based, Hepacivirus hominis; details: genotype 1b strain N, 672 h
# Hepatitis C virus [15] = test: Antiviral activity against HCV 1b strain N after 4 days by RT-PCR in presence of 40% human serum; format: functional, organism-based, Hepacivirus hominis; details: genotype 1b strain N, 96 h
# How it was run: (§4)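 They were exposed for 4 days to half-log inhibitor dilutions in medium with 5% FBS plus 40% human serum, to assess protein binding. Replicon RNA copy number was then measured by TaqMan real-time RT-PCR on extracted total RNA.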
# [16] = Cmax in HCV 1a H77 infected chimpanzee at 30 mg/kg, po BID for 14 days measured after 2 hrs of postdose; format: ADME, organism-based, Pan troglodytes; design: dose 30 mg/kg, route oral; details: in vivo
# How it was run: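 Chimpanzees were dosed orally at 30 mg/kg BID for 14 days. Plasma drug was measured by LC-MS. For the genotype 1a animal, the value is the mean of three samples taken 2 h after the a.m. dose on days 2, 3 and 4.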
# Hepatitis C virus [17] = test: Drug resistance, ratio of EC50 for HCV 1a H77 with NS5B polymerase G554D mutation to EC50 for wild type HCV 1a H77 infected in chimpanzee measured on day 16; format: functional, Hepacivirus hominis, genotype 1a H77
# Hepatitis C virus [18] = test: Ratio of EC50 for HCV 1b strain N in presence of 40% human serum to EC50 for HCV 1b strain N in absence of human serum; format: functional, Hepacivirus hominis, genotype 1b strain N
# How it was run: (§5)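 Cells carrying the subgenomic replicon (genotype 1b strain N, or chimeric 1a H77/1b Con1) were maintained in DMEM with 10% FBS and 400 µg/ml G418. The next day they were given medium with 5% FBS and half-log inhibitor dilutions, with or without 40% human serum, for 4 days. Replicon RNA copy number was measured by TaqMan RT-PCR.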
# [19] = Half life in rat at 5 mg/kg, po; format: ADME, organism-based; design: dose 5 mg/kg, route oral; details: in vivo; how it was run: as §3
# Hepatitis C virus [20] = test: Antiviral activity against HCV 1b strain N with NS5B polymerase C316Y mutation infected in chimpanzee measured on day 11; format: functional, organism-based, Hepacivirus hominis; details: genotype 1b strain N, 264 h
# [21] = Oral bioavailability in dog at 5 mg/kg; format: ADME, organism-based, Canis lupus familiaris; details: in vivo
# [22] = Half life in monkey at 5 mg/kg, po; format: ADME, organism-based, Macaca mulatta; design: dose 5 mg/kg, route oral; details: rhesus monkey, in vivo; how it was run: as §3
# [23] = Inhibition of HCV 1a H77 NS5B polymerase by [3H]UTP incorporation assay; design: species or system Hepatitis C virus (isolate H77)
# Hepatitis C virus [24] = test: Drug resistance, ratio of EC50 for HCV 1a H77 with NS5B polymerase Y448C mutation to EC50 for wild type HCV 1a H77 infected in chimpanzee measured on day 28; format: functional, Hepacivirus hominis, genotype 1a H77
# [25] = Cmax in HCV 1b strain N infected chimpanzee at 30 mg/kg, po BID for 14 days measured after 2 hrs of postdose; format: ADME, organism-based, Pan troglodytes; design: dose 30 mg/kg, route oral; details: in vivo
# Hepatitis C virus [26] = test: Drug resistance, ratio of EC50 for HCV 1a H77 with NS5B polymerase G554D mutation to EC50 for wild type HCV 1a H77 infected in chimpanzee measured on day 2; format: functional, Hepacivirus hominis, genotype 1a H77
# [27] = Cmax in monkey at 5 mg/kg, po; format: ADME, organism-based, Macaca mulatta; design: dose 5 mg/kg, route oral; details: rhesus monkey, in vivo; how it was run: as §3
# Hepatitis C virus [28] = test: Antiviral activity against HCV 1a H77 after 4 days by RT-PCR; format: functional, organism-based, Hepacivirus hominis; details: genotype 1a H77, 96 h; how it was run: as §2
# Hepatitis C virus [29] = test: Antiviral activity against HCV 1a H77 after 4 days by RT-PCR in presence of 40% human serum; format: functional, organism-based, Hepacivirus hominis; details: genotype 1a H77, 96 h; how it was run: as §4
# [30] = Cmax in rat at 5 mg/kg, po; format: ADME, organism-based; design: dose 5 mg/kg, route oral; details: in vivo; how it was run: as §3
# Hepatitis C virus [31] = test: Inhibition of HCV 1b strain N NS5B polymerase by [3H]UTP incorporation assay; design: species or system Hepatitis C virus subtype 1b
# Hepatitis C virus [32] = test: Antiviral activity against HCV 1a H77 infected in chimpanzee assessed as reduction in viral load at 30 mg/kg, po BID for 14 days measured on day 2 postdosing; format: functional, Hepacivirus hominis, genotype 1a H77; how it was run: as §1
# Hepatitis C virus [33] = test: Antiviral activity against HCV 1a H77 with NS5B polymerase Y448C mutation infected in chimpanzee measured on day 28; format: functional, organism-based, Hepacivirus hominis; details: genotype 1a H77, 672 h
# Hepatitis C virus [34] = test: Drug resistance, ratio of EC50 for HCV 1b strain N with NS5B polymerase C316Y mutation to EC50 for wild type HCV 1b strain N infected in chimpanzee measured on day 28; format: functional, Hepacivirus hominis, genotype 1b strain N
# Hepatitis C virus [35] = test: Antiviral activity against HCV 1a H77 with NS5B polymerase G554D mutation infected in chimpanzee measured on day 2; format: functional, organism-based, Hepacivirus hominis; details: genotype 1a H77, 48 h
# [36] = Oral bioavailability in rat at 5 mg/kg; format: ADME, organism-based; details: in vivo
# [37] = Half life in dog at 5 mg/kg, po; format: ADME, organism-based, Canis lupus familiaris; design: dose 5 mg/kg, route oral; details: in vivo; how it was run: as §3
# Hepatitis C virus [38] = test: Antiviral activity against wild type HCV 1b strain N infected in chimpanzee; format: functional, organism-based, Hepacivirus hominis; details: genotype 1b strain N
# Hepatitis C virus [39] = test: Drug resistance, ratio of EC50 for HCV 1b strain N with NS5B polymerase C316Y mutation to EC50 for wild type HCV 1b strain N infected in chimpanzee measured on day 2; format: functional, Hepacivirus hominis, genotype 1b strain N
# Hepatitis C virus [40] = test: Drug resistance, ratio of EC50 for HCV 1a H77 with NS5B polymerase G554D mutation to EC50 for wild type HCV 1a H77 infected in chimpanzee measured on day 5; format: functional, Hepacivirus hominis, genotype 1a H77
# Hepatitis C virus [41] = test: Ratio of EC50 for HCV 1a H77 in presence of 40% human serum to EC50 for HCV 1a H77 in absence of human serum; format: functional, Hepacivirus hominis, genotype 1a H77; how it was run: as §5
# Hepatitis C virus [42] = test: Antiviral activity against HCV 1a H77 with NS5B polymerase G554D mutation infected in chimpanzee measured on day 16; format: functional, organism-based, Hepacivirus hominis; details: genotype 1a H77, 384 h
# [43] = AUC in monkey at 5 mg/kg, po; format: ADME, organism-based, Macaca mulatta; design: dose 5 mg/kg, route oral; details: rhesus monkey, plasma; how it was run: as §3
# Hepatitis C virus [44] = test: Drug resistance, ratio of EC50 for HCV 1b strain N with NS5B polymerase C316Y mutation to EC50 for wild type HCV 1b strain N infected in chimpanzee measured on day 5; format: functional, Hepacivirus hominis, genotype 1b strain N
compound,measurement,setting,value
CC(C)CC[C@@]1(C)C(=O)C(C2=NS(=O)(=O)c3cc(NS(C)(=O)=O)ccc3N2)=C(O)c2ccccc21,log10cfu,Hepatitis C virus [1],2.5 /ml
same,pEC50,Hepatitis C virus [2],8.52
same,fold change (FC),Hepatitis C virus [3],2000
same,Tmax,[4],2.7 h
same,pEC50,Hepatitis C virus [5],8.35
same,AUC,[6],10500 ng·h/mL
same,Tmax,[7],0.4 h
same,Cmax,[8],1940 ng/mL
same,AUC,[9],3300 ng·h/mL
same,pEC50,Hepatitis C virus [10],7.60
same,pEC50,Hepatitis C virus [11],5.92
same,bioavailability,[12],15.2%
same,Tmax,[13],4.2 h
same,pEC50,Hepatitis C virus [14],6.46
same,pEC50,Hepatitis C virus [15],7.38
same,Cmax,[16],5490 ng/mL
same,fold change (FC),Hepatitis C virus [17],3.9
same,fold change (FC),Hepatitis C virus [18],15
same,half-life,[19],7.6 h
same,pEC50,Hepatitis C virus [20],5.74
same,bioavailability,[21],89.3%
same,half-life,[22],1.9 h
same,pIC50,[23],8.90
same,fold change (FC),Hepatitis C virus [24],2.3
same,Cmax,[25],8590 ng/mL
same,fold change (FC),Hepatitis C virus [26],2.2
same,Cmax,[27],520 ng/mL
same,pEC50,Hepatitis C virus [28],7.96
same,pEC50,Hepatitis C virus [29],6.84
same,Cmax,[30],310 ng/mL
same,pIC50,Hepatitis C virus [31],9.48
same,log10cfu,Hepatitis C virus [32],1.4 /ml
same,pEC50,Hepatitis C virus [33],8.09
same,fold change (FC),Hepatitis C virus [34],389
same,pEC50,Hepatitis C virus [35],8.11
same,bioavailability,[36],62.7%
same,half-life,[37],10.7 h
same,pEC50,Hepatitis C virus [38],9.05
same,fold change (FC),Hepatitis C virus [39],28
same,fold change (FC),Hepatitis C virus [40],1.3
same,fold change (FC),Hepatitis C virus [41],13
same,pEC50,Hepatitis C virus [42],7.86
same,AUC,[43],1500 ng·h/mL
same,fold change (FC),Hepatitis C virus [44],1330
COc1ccc2c(O[C@@H]3C[C@H]4C(=O)N[C@]5(C(=O)O)C[C@H]5/C=C\CCCCC[C@H](NC(=O)OC5CCCC5)C(=O)N4C3)cc(-c3csc(NC(C)C)n3)nc2c1 [CILUPREVIR],fold change (FC),Hepatitis C virus [3],0.8
same,pEC50,Hepatitis C virus [5],8.51
same,pEC50,Hepatitis C virus [10],8.89
same,pEC50,Hepatitis C virus [11],8.89
same,pEC50,Hepatitis C virus [14],8.89
same,fold change (FC),Hepatitis C virus [17],0.9
same,pEC50,Hepatitis C virus [20],8.96
same,fold change (FC),Hepatitis C virus [24],1.1
same,fold change (FC),Hepatitis C virus [26],0.9
same,pEC50,Hepatitis C virus [33],8.48
same,fold change (FC),Hepatitis C virus [34],1
same,pEC50,Hepatitis C virus [35],8.57
same,pEC50,Hepatitis C virus [38],8.85
same,fold change (FC),Hepatitis C virus [39],1
same,fold change (FC),Hepatitis C virus [40],1
same,pEC50,Hepatitis C virus [42],8.55
same,fold change (FC),Hepatitis C virus [44],1.1
